# Published values collected from several papers.
# Protocols differ between the studies behind these lines.
SMILES,assay,test system,conditions,quantity,result
Oc1c(Br)cc(Cl)c2cccnc12,,"Sprague-Dawley rat, plasma","subcutaneous, 10 mg/kg",Vd/F,15.1 L/kg
C#Cc1cccc(Nc2ncnc3cc(OCCOC)c(OCCOC)cc23)c1,,"male Sprague-Dawley rat, plasma","oral, 12 mg/kg, single dose",Vd/F,4.3 L/kg
O=C(CCCCCCC(=O)Nc1ccccc1)NO,,"cat, serum","oral, 250 mg/m², single dose",Cmax,39 ng/mL
Cc1cc(Cl)c(Cl)cc1NC(=O)c1ccc(N2CCNCC2)nc1,metabolic stability,"CD-1 mouse, liver microsomes","1 µM, 1 h, pH 7.4",scaled CLint,47 mL/min/kg
c1ccc(-c2nc(N3CCc4cccnc4C3)c3ccccc3n2)nc1,metabolic stability,"mouse, liver microsomes",,microsomal CLint,520 µL/min/mg
CC(=O)Nc1nnc(N2CCN([C@@H](C)c3ccc4c(c3)OCO4)CC2)s1,,"monkey, plasma",1 µM,fraction unbound,0.068
c1ccc(-c2nc(NCc3nc4ccccc4o3)c3ccccc3n2)nc1,metabolic stability,"mouse, liver microsomes",,microsomal CLint,119 µL/min/mg
CNCc1cc(-c2ccccc2F)n(S(=O)(=O)c2cccnc2)c1,,"Sprague-Dawley rat, plasma","oral, 10 mg/kg",Vd/F,32.2 L/kg
Cc1ccc(-c2nc3ccccc3o2)cc1NC(=O)c1cc([N+](=O)[O-])c(N2CCNCC2)cc1Cl,metabolic stability,"CD-1 mouse, liver microsomes","1 µM, 1 h, pH 7.4",scaled CLint,12 mL/min/kg
O=C(O)C1CCN(c2nc(-c3ccccn3)nc3ccccc23)C1 (stereo not shown),metabolic stability,"mouse, liver microsomes",,microsomal CLint,< 1 µL/min/mg
